Data set [1] is described as follows: Clearance in CD-1 mouse at 5 mg/kg, iv administered as single dose. On the set-up: dose 5 mg/kg, route intravenous. The following applies: in vivo. Format: ADME, organism-based.
Data set [2] in a line: Oral bioavailability in CD-1 mouse at 25 mg/kg, po administered as single dose. The following applies: CD-1, mouse, in vivo. Format: ADME, organism-based.
The nature of data set [3]: Permeability of the compound by PAMPA assay at pH 7.4. Format: ADME. As to conditions: read-out: permeability. The method in brief: (§1)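 Parallel artificial membrane permeability assay run at pH 5.0 and pH 7.4; permeability reported in nm/s.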
(The PAMPA barrier holds no transporters, so it reflects passive diffusion.)

A short description of data set [4]: Volume of distribution at steady state in CD-1 mouse at 5 mg/kg, iv administered as single dose. Format: ADME, organism-based. On the set-up: dose 5 mg/kg, route intravenous. The following applies: in vivo, read-out: Vdss.
Data set [5] in a line: Cmax in CD-1 mouse plasma at 25 mg/kg, po administered as single dose. Format: ADME, organism-based. The arrangement: dose 25 mg/kg, route oral.
Data set [6] is described as follows: Permeability of the compound by PAMPA assay at pH 5.0. Format: ADME. The following applies: read-out: permeability. The method in brief:
as §1

For data set [7], the system named is Mus musculus. Kind of data set: Increase in blood glucose level in CD-1 nu/nu mouse at 10 mg/kg, po upto 8 hrs. The format is functional, organism-based. On the set-up: dose 10 mg/kg. The method in brief: (§2)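 Blood glucose measured in GEO xenograft mice after the last dose of a 14-day oral dosing study, over a time course to 24 h.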
The test system of data set [8] is Mus musculus. Kind of data set: Inhibition of human IGF1R phosphorylation in human GEO cells xenografted in CD-1 nu/nu mouse assessed as sustained inhibition measured 24 hrs post last dose at 20 mg/kg, po qd administered for 14 days. In general terms: In xenograft studies the graft and the host belong to different species.
Data set [9] deals with RAC-alpha serine/threonine-protein kinase (Homo sapiens) (UniProt P31749). Kind of data set: Inhibition of AKT phosphorylation in human GEO cells. Format: cell-based.
Chain of RAC-alpha serine/threonine-protein kinase (Homo sapiens) (P31749 whole entry): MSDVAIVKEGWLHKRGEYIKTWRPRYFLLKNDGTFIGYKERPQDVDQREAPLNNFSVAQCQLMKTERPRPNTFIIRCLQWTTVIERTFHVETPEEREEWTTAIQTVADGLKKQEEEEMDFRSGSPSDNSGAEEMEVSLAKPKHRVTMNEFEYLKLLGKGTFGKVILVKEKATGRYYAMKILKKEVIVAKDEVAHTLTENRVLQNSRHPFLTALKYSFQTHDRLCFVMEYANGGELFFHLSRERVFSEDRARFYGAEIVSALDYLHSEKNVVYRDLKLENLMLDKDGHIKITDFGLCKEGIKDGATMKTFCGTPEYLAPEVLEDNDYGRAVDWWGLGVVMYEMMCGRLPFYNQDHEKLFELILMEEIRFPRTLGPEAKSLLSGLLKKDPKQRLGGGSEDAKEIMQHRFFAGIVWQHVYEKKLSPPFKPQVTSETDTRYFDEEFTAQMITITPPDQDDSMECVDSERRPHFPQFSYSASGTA
Data set [10] relates to Mus musculus. As to the kind of experiment: Increase in blood glucose level in CD-1 nu/nu mouse at 10 mg/kg, po after 24 hrs. The format is functional, organism-based. The arrangement: dose 10 mg/kg. The gist of the method:
as §2

Activity calls are given as the source filed them. The calls are words filed in the database; no cut-off is given here.

In general, clearance refers to the rate of elimination divided by the concentration. Higher therefore signals efficient removal. The term bioavailability denotes the share of a dose that reaches the circulation, judged against a reference dose that is usually intravenous. A higher bioavailability goes with much systemic uptake. One may read the Cmax as the maximum level reached in the sampled fluid or tissue. For the compound `CN1CCN([C@H]2C[C@@H](c3nc(-c4ccc5ccc(-c6ccccc6)nc5c4F)c4c(N)ncnn43)C2)CC1`, the clearance in data set [1] was found to be 21 mL/min/kg. The compound further had a bioavailability in data set [2] of 27%. In addition, the Papp in data set [3] turned out to be 67.2 ×10⁻⁶ cm/s; in [6], 14.5 ×10⁻⁶ cm/s. Besides, the Vd in data set [4] turned out to be 4.9 L/kg. Further, the highest level in [5] (Cmax) was 1900 nM.

With `C[C@]1(O)C[C@@H](c2nc(-c3ccc4ccc(-c5ccccc5)nc4c3F)c3c(N)ncnn32)C1`, in the data set on Mus musculus [7], the outcome was Active. In addition, the inhibition result (in the data set on Mus musculus [8]; in [9]) was “Active” in each case. Besides, the result in the data set with Mus musculus [10] was inactive.

The values are drawn from ChEMBL document CHEMBL1687700, “Discovery of an Orally Efficacious Imidazo[5,1-f][1,2,4]triazine Dual Inhibitor of IGF-1R and IR” (ACS Med Chem Lett, 2010).
